Test results: the EternaBench riboswitch data

Tested on: MS2 coat protein
Assay: apparent Kd, MS2 coat protein; higher = weaker binding; RNA-MaP array; FMN 200 µM where present
Summary of the method: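 Designs on Illumina sequencing-chip clusters, transcribed by stalled E. coli RNA polymerase, were exposed to SNAP-549-labelled MS2 coat protein in doubling steps from 0.7 or 1.5 nM up to 3 µM, without and then with constant ligand. The buffer held 100 mM Tris-HCl pH 7.5, 80 mM KCl, 4 mM MgCl2, BSA, DTT, yeast tRNA and Tween-20. Apparent Kd values are medians of filtered per-cluster binding-curve fits to green signal normalised to red-channel RNA signal and control-cluster median Fmax.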

[1] = designed as: OFF switch for flavin mononucleotide, no ligand
[2] = ligand present: flavin mononucleotide, designed as: OFF switch for flavin mononucleotide
[3] = designed as: ON switch for flavin mononucleotide, no ligand
[4] = ligand present: flavin mononucleotide, designed as: ON switch for flavin mononucleotide

Row | Sequence | apparent Kd [1] [nM] | apparent Kd [2] [nM] | apparent Kd [3] [nM] | apparent Kd [4] [nM]
1 | AAAUAAAACGAUCGGCGAUCCAUACAUGAGGAUCACCCAUGUAGAAGGCACUCUACAAAGUAGAGUGAGGAUAUACGAGAUCGA | 7.13 | 95.5 | – | –
2 | UGUUGUAUUACAGGAUAUCUAUGAUUUUUAUCUAGAGAAGGGUAUUCACAUGAGGAUCACCCAUGUAUAUACGAGGAAGUUGUG | – | – | 31.2 | 30.6
3 | CCUUCGUGAGGAUAUCAUAGACAGCUCUCAGAAAUGGUCAAUGAGAAGGCACAUGAGGAUCACCCAUGUGGGUC | 56.3 | 198 | – | –
4 | UUAUACAUGAGGAUCUCCCAUGACAUGAGGAUCACCCAUGUGCAGGAUAUACGUGUUAUAAUAUAGUAGAAGGGCAGUCUAUGU | 27.2 | 66.5 | – | –
5 | UUCGUGCAGCUUUGCUGUACGCGUACAUGAGGAUCACCCAUGUAGGAUAUGGUACGCUUUGCGUGCUAGAAGGAUAUGGAAAGG | 14.7 | 16.6 | – | –
6 | AAAUAGCGAGGAUAUACAUGAGGAUCACCCAUGUGGACUGAUGUCGCAUGUUUCAGUGGUAGAAGGUGCUCAAA | 136 | 299 | – | –
7 | UCCGCCAAAGGAUAUACUGGGCGUUAAAAUCCUCUUAAAAGACAUGAGGAUCACCCAUGUAGAAGGUUGAGGAA | 209 | 575 | – | –
8 | UUGCGGUAGGAGAAGGACAGAGGCUUCAUUACAUACAUGAGGAUCACCCAUGUAGGAUAUCCUACCUAACGCGGACUCCUCCUG | 10.7 | 20.1 | – | –
9 | AGAUCGACUGUGAGGAUAUUGACCGGACGACCCAUCGAGAAGGCACAUGAGGAUCACCCAUGUGAGUCGGUUUA | 15.5 | 17 | – | –
10 | GUAGUGCUCAUAGGAUAUCGGGAACAACGUAGACAGGUUGUACAUGAGGAUCACCCAUGUAAAGUCGAGAAGGGUGAUCACGCC | – | – | 519 | 194
11 | GGAUAGGACAGAGGAUAUACGUGCUAGAGAUACUAGCAAAAUUUCCUCACAUGAGGAUCACCCAUGUAGAAGGCUGUCCUAUCU | 45.2 | 882 | – | –
12 | CUUUUGUGAGGAUAUUCGUAGUAAAUGAAUAAAAUUAUUACGGAGAAGGCACAUGAGGAUCACCCAUGUUCCUC | 42.2 | 343 | – | –
13 | GCUAUCGAUGUAGGAUAUGCUAGGGAAACCCUGGCAGAAGGACAUGAGGAUCACCCAUGUCAAUGGAUGAAGAGAAGAGAUGGC | 27.8 | 122 | – | –
14 | AAAACAUGAGGAUCACCCAUGUAAAGAUCGGUUGAUGAAGGUGAGGAUAUACAAAACUUUAUGGAGUAGAAGGCACUGGGUUGA | – | – | 109 | 59.3
15 | AAAUAAACUAGCAUAAUAACCUCACAUGAGGAUCACCCAUGUCAGGAUAUCUGUCCUAAAAGGACAGAGAAGGGACGUGCUAGG | 5.68 | 6.95 | – | –
16 | UUCAUGUGAGGAUAUGUGAUCUGCUUUCUGUGUAGAUGAUCACAGAAGGCACAUGAGGAUCACCCAUGUAGAUC | 103 | 79.4 | – | –
17 | CCGAAUAUGCAGGAUAUCGUAUAGGAAACUAUACGAGAAGGGUAAACAUGAGGAUCACCCAUGUUCCUUAACGG | 20.8 | 19.2 | – | –
18 | ACUGGUCAAGGAUAUACAAUCGUGCUUCGGCACGUAAGAUCACAUGAGGAUCACCCAUGUAGAAGGUGACCAGU | 38.6 | 470 | – | –
19 | CCAUGCGGAUGAGGAUAUUCAUUCAUGAGGAUAGAAGAAGGCGUACAUGAGGAUCACCCAUGUAUACACAUGAGGAUCCCUUAC | 385 | 372 | – | –
20 | UUUAUUUUUAGAGGAUAUAUUGUGUGUGAGAGAAUAGAAGGCUAAACAUACAUGAACAUGAGGAUCACCCAUGUCACCCAUGUU | – | – | 78.2 | 54.9
21 | UCGGCGCGAGGAUAUGCGGUUGCUCCCUAGGGUCGGAGCGUACAUGAGGAUCACCCAUGUAGAAGGCGCGCCGC | 16.2 | 16.3 | – | –
22 | AUCCGGCGUGUAGGAUAUGGAUCCGAUUAGGAUCCAGAAGGACAUGAGGAUCACCCAUGUACAUGUAAACAGUCAUCACCGGAC | 11.5 | 136 | – | –
23 | CUAAAUCAUGUAGGAUAUGCAUGGCGAAGCUACGCAGAAGGACAUGAGGAUCACCCAUGUCUCUCCGUCUGCGAACAGACGGAG | 19.6 | 104 | – | –
24 | GUUAUAAUUGAAGGAUAUCUAUAUCCAACAUGAGGAUCACCCAUGUUGAGGAUCACCCAUGUAAAGGAGAAGGUUAAUUAUAAU | – | – | 84.2 | 25.2
25 | GCAGCCGAUGCAGGAUAUCAGCACGUGUAGUGCUGAGAAGGGCACAUGAGGAUCACCCAUGUGAUCAAUUAAUAUCGAUGCUGC | 6.56 | 14.3 | – | –
26 | UACAUGGAACAGAAGGGCAAUUUAUUUAAUUAUUAUUUAGAACAGCUUUGCAGGAUAUGUUUAACAUGAGGAUCACCCAUGUAC | – | – | 57.6 | 17.4
27 | ACAUUGUUAGGAUAUGCUGCUCGUCACUUGCGUGAUGAGUAGCAGAAGGAACAUGAGGAUCACCCAUGUAAAGA | 33.7 | 56.1 | – | –
28 | AAAACAUGAGGAUCACCCAUGUAAAGAUCGGUUAAUAGAGGUGAGGAUAUACGAACUUAAAGGUAGUAGAAGGCACUGGGUACA | – | – | 47.1 | 35.5

Row | Sequence | apparent Kd [1] [nM] | apparent Kd [2] [nM] | apparent Kd [3] [nM] | apparent Kd [4] [nM]
29 | UAGAAGUCAGGAUAUCCAGCUCGUCACUUGCGUGAUGAGUUGGAGAAGGGACAUGAGGAUCACCCAUGUAAAGU | 56.3 | 58.3 | – | –
30 | AGUUCCUCCGCAGGAUAUGUGCUCUUUAUCACAUGAGGAUCACCCAUGUCAGCCGAAACGGCGAGACAGAAGGGUGGUGGUGCC | – | – | 213 | 169
31 | CGCCAUCCCGUUGGCGUGAGGAUACCAGAAGGGACGAUCUCACAUGAGGAUCACCCAUGUUAUAGUCAGGAUAUGGGUUCAUCA | – | – | 135 | 14.2
32 | UGGUACUAGGGAGGAUAUGGGAAGAUACAUGAGGAUCACCCAUGUUUAAGAAUGCCGAGAGGCUACUAGAAGGCCCUAGUACCU | – | – | 268 | 9.69
33 | ACAUGAGGAUCACCCAUGUGAACAUAGGAUAUUGGUGAUCAGGCGUGUUAUACAGGAUAGGUCUGCGAGAAGGGUGUACGUUGC | – | – | 367 | 71.7
34 | CUCAAACAUGAGGAUCACCCAUGUGUUGUCAUGGGAGGAUAUCCCAGUUCGUUGUCGUCGGGAGAAGGCCUAUGUC | – | – | 65 | 29.3
35 | CCAGAGAUAUGAGGAUAUCGAGUGGAUAACACUCGAGAAGGCAUGUGAAAACAUGAGGAUCACCCAUGUAUGAUCUACUCUGGA | – | – | 50.6 | 23.8
36 | GCGCACUAAGUGAGGAUAUCGAUUUUUUUUAGGAUCGAGAAGGCACAUGAGGAUCACCCAUGUUUGACGUGCGC | 15.5 | 15.2 | – | –
37 | CUAUGUUAGCAGGAUAUGCCAUUAUUCCUUUUCGCAGAAGGGCUUACAUGAGGAUCACCCAUGUUACAUUUCUU | 12.4 | 17.6 | – | –
38 | CCUAAGCGAAUCAAGAUGGAUAGAACAUGAGGAUCACCCAUGUAGGAUAUGCUACACAAAGUGUAGCAGAAGGACAAGCUUAGG | 25.9 | 40.5 | – | –
39 | AAAUAGAAUGAGGAUAUCGUAUUAUAUUUAGUACGAGAAGGCAUUACAUGAGGAUCACCCAUGUUUUGUUGGGA | 21.8 | 57.9 | – | –
40 | UGGACCGAGCUGUCGGUUGACUCGAAGGAUAUGACAUGAGGAUCACCCAUGUGGGAUCUAAAUUGUCAGAAGGUUGGUUCUGGG | 641 | 276 | – | –
41 | UUUUAACAUGAGGAUCACCCAUGUGAGGAUAUCGAAAUUUAUAUUAAUAUUUUUAUAUCGAGAAGGCACAUUUU | 92.8 | 78.4 | – | –
42 | AGCGGCGCGGGCCACCGCAGAACCAGAAGGACAUGAGGAUCACCCAUGUAGCAGAACAGGGCGGUGUAGGAUAUGGCAGGCUCG | 29.4 | 52.3 | – | –
43 | CGCCGCACCGGCCUGCGGCAGGGUCAGGAUAUACAUGAGGAUCACCCAUGUGAACGGUGCCCUAUGUAGAAGGGACGAAAAGAA | 22.8 | 37.5 | – | –
44 | GCACAUGAGGAUCACCCAUGUGGUCCAGAAGGCCAGAGGACUUGCUUUUAGCAAGUCCUUCAAAUGGAGGAUAUGGAGGGUUCU | – | – | 237 | 42
45 | GGAGAGUUCACAGGAUAUCAUGGGUAGUUAUUUUGAGAAGGGUGAACAAGGAACAUGAGGAUCACCCAUGUAUCCUGGAAGGGC | – | – | 39.9 | 60.5
46 | CGCUGUCAUGCAGGAUAUGCAUUGGAUUACAAUGCAGAAGGGCGAUUACAUGAGGAUCACCCAUGUGUAGACGGUGAAGAAGAG | – | – | 137 | 13.1
47 | GGAUAUAUUACAUGAGGAUCACCCAUGUCAGAACGGGUAAUCAGAAGGUACUAUUAGAGAAAGAGUAAGGAUAUGAUUAUAUCC | – | – | 801 | 165
48 | GAUUCGCGUGAGAAGGACAUGAGGAUCACCCAUGUAGGAUAUCACGGUCCGUAGAGGAUUUCAAACCGUACUGGGUCAUAGUGU | – | – | 14.4 | 6.56
49 | GUGUACGGAGGAUAUAUAUGGGCAGGCUGACCUGCAGCUUCACAUGAGGAUCACCCAUGUAGAAGGCUGUACAC | 41.9 | 224 | – | –
50 | UUUACAUGAGGAUCACCCAUGUCUGUCACACGGAGGUGCAAUCAGGAUAUGAUCUCAAGAAUGAAUUAGAAGGGAUAGGGAGGG | – | – | 187 | 234
51 | CAAUUUAUAACAGGAUAUACAAUACAAUGAUUAGUAGAAGGGUUUAAUACAUGAGGAUCACCCAUGUCAUGUGUCAUAAUAACC | 34.3 | 24.9 | – | –
52 | CCAGCGAGUGUGAGGAUAUGCUGGUCCUUGGAUCAGCAGAAGGCACAUGAGGAUCACCCAUGUGAAAACGUUGG | 28.8 | 179 | – | –
53 | GACUGAUUGUAGAAGGUACUUGACUAUAUAUUUUAUUCAUAUAGACAUGAGGAUCACCCAUGUAGUAAGGAUAUACUUUUAACA | – | – | 9.31 | 6
54 | GGAAUAAAUGCAGGAUAUACGUGGAAAGCCUUCAACAUGAGGAUCACCCAUGUAGAAGGGCAUCUCCCGACCGAAUCGGAUCUC | 5.72 | 6.25 | – | –
55 | CCUCGGUAGACAGGAUAUCCUUACAUGAGGAUCACCCAUGUAGCAAGACAUGGAGAAGGGUCACUGUGGGUAAAAGCGCAUAUC | – | – | 225 | 14
